Results from ChEMBL document CHEMBL4196180, “Semisynthesis of ω-Hydroxyalkylcarbonate Derivatives of Hydroxytyrosol as Antitrypanosome Agents” (J Nat Prod, 2018).

Experiments:
[1] = tested on: Trypanosoma brucei brucei; assay: Anti-parasitic activity against Trypanosoma brucei brucei 427 infected in human MRC5 cells assessed as reduction in parasite proliferation after 72 hrs by Alamar blue assay; type: functional, organism-based; details: Trypanosoma brucei, 427, 72 h; in the assay text read “bloodstream forms” for “infected in human MRC5 cells”
Outline: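 Bloodstream-form T. brucei brucei single-marker S427 (S16), grown in HMI-9 with 10% hiFBS at 37 °C, 5% CO2. Parasites seeded at 1 × 10^4 BSF/mL with increasing compound concentrations for 72 h at 37 °C, 5% CO2. Proliferation read by alamarBlue fluorescence (ex 550/em 590 nm); IC50 = 50% inhibition of parasite growth.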

[2] = tested on: Trypanosoma brucei brucei; assay: Potency index, ratio of hydroxytyrosol IC50 to compound IC50 for Trypanosoma brucei brucei 427 […]; type: functional
Outline: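 Activity gain calculated as IC50 of hydroxytyrosol against bloodstream-form T. brucei divided by IC50 of the derivative. Both come from the 72 h alamarBlue assay.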

MRC5 = assay: Cytotoxicity against human MRC5 cells assessed as inhibition of cell growth after 72 hrs by MTT assay; type: cell-based; details: MRC5, 72 h
Outline: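 MRC-5 lung fibroblasts kept in low-glucose DMEM with 10% hiFBS and penicillin/streptomycin at 37 °C, 5% CO2, 100% humidity. Cells trypsinized (0.25%), seeded at 5000 cells/well with increasing compound concentrations, incubated 72 h at 37 °C. MTT colorimetric read-out; IC50 = concentration inhibiting growth 50% vs untreated cells.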

[3] = Selectivity index, ratio of IC50 for MRC5 cells to IC50 for Trypanosoma brucei brucei 427 […]; type: toxicity, cell-based; details: read-out: Ratio IC50
[4] = tested on: Trypanosoma brucei brucei; assay: Anti-parasitic activity against Trypanosoma brucei brucei 427 bloodstream forms assessed as reduction in parasite proliferation after 72 hrs by Alamar blue assay; details: Trypanosoma brucei, 427, 72 h

IC50 [4] | Compound | IC50 [1] | Ratio IC50 [2] | IC50 (MRC5) | selectivity ratio [3]
 | O=C(OCCCCCCO)OCCc1ccc(O)c(O)c1 | 4.1 µM | 11.6 | > 50 µM | > 12
 | O=C(OCCCCO)OCCc1ccc(OCc2ccccc2)c(OCc2ccccc2)c1 | > 10 µM |  |  | 
 | O=C(OCCO)OCCc1ccc(OCc2ccccc2)c(OCc2ccccc2)c1 | 9.4 µM | 5 |  | 
5.7 µM | O=C(OCCCCCCCCO)OCCc1ccc(OCc2ccccc2)c(OCc2ccccc2)c1 |  | 8.3 |  | 
 | O=C(OCCc1ccc(OCc2ccccc2)c(OCc2ccccc2)c1)OCCc1ccc(OCc2ccccc2)c(OCc2ccccc2)c1 | > 10 µM |  |  | 
 | O=C(OCCCCCCO)OCCc1ccc(OCc2ccccc2)c(OCc2ccccc2)c1 | 4.1 µM | 11.6 | > 50 µM | > 12
 | O=C(OCCCCCCCCOC(=O)OCCc1ccc(OCc2ccccc2)c(OCc2ccccc2)c1)OCCc1ccc(OCc2ccccc2)c(OCc2ccccc2)c1 | 6.2 µM | 7.7 |  | 
 | CCCCCCOC(=O)OCCc1ccc(O)c(O)c1 | 0.2 µM | 263.9 | 11.2 µM | 62
 | CCCCCCCCCCCCOC(=O)OCCc1ccc(OCc2ccccc2)c(OCc2ccccc2)c1 | > 10 µM |  |  | 
 | O=C(OCCCCOC(=O)OCCc1ccc(O)c(O)c1)OCCc1ccc(O)c(O)c1 | 4 µM | 12 | > 50 µM | > 13
 | O=C(OCCCCOC(=O)OCCc1ccc(OCc2ccccc2)c(OCc2ccccc2)c1)OCCc1ccc(OCc2ccccc2)c(OCc2ccccc2)c1 | > 10 µM |  |  | 
 | O=C(OCCc1ccc(O)c(O)c1)OCCc1ccc(O)c(O)c1 | 1.3 µM | 37.1 | > 50 µM | > 39
 | CCCCCCCCCCCCCCOC(=O)OCCc1ccc(O)c(O)c1 | 1.4 µM | 33.2 | 9.1 µM | 6
 | O=C(OCCCCO)OCCc1ccc(O)c(O)c1 | > 10 µM |  |  | 
0.5 µM | CCCCCCCCOC(=O)OCCc1ccc(O)c(O)c1 |  | 89.6 | 37.9 µM | 72
 | O=C(OCCCCCCCCOC(=O)OCCc1ccc(O)c(O)c1)OCCc1ccc(O)c(O)c1 | 1 µM | 47.5 | > 50 µM | > 50
 | CCCCCCCCCCCCCCCCOC(=O)OCCc1ccc(O)c(O)c1 | 6.2 µM | 7.7 |  | 
 | CCCCCCCCCCCCOC(=O)OCCc1ccc(O)c(O)c1 | 1.1 µM | 44.4 | 12.4 µM | 12
 | CCCCOC(=O)OCCc1ccc(O)c(O)c1 | 7.2 µM | 6.6 |  | 
1.5 µM | O=C(OCCCCCCCCO)OCCc1ccc(O)c(O)c1 |  | 32.8 | > 50 µM | > 35
 | CCOC(=O)OCCc1ccc(O)c(O)c1 | 1.4 µM | 33.7 | 34.5 µM | 25
 | O=C(OCCCCCCOC(=O)OCCc1ccc(OCc2ccccc2)c(OCc2ccccc2)c1)OCCc1ccc(OCc2ccccc2)c(OCc2ccccc2)c1 | 8.1 µM | 5.9 |  | 
 | O=C(OCCCCCCOC(=O)OCCc1ccc(O)c(O)c1)OCCc1ccc(O)c(O)c1 | 2.1 µM | 22.6 | > 50 µM | > 24
 | CCCCCCOC(=O)OCCc1ccc(OCc2ccccc2)c(OCc2ccccc2)c1 | > 10 µM |  |  | 
 | O=C(OCCO)OCCc1ccc(O)c(O)c1 | 6.4 µM | 7.4 |  | 
 | O=C(OCCOC(=O)OCCc1ccc(O)c(O)c1)OCCc1ccc(O)c(O)c1 | 3.8 µM | 12.6 | > 50 µM | > 13
5.7 µM | O=C(OCCOC(=O)OCCc1ccc(OCc2ccccc2)c(OCc2ccccc2)c1)OCCc1ccc(OCc2ccccc2)c(OCc2ccccc2)c1 |  | 8.4 |  | 
